High-throughput results: PubChem, several laboratories
Shown are actives, neighbours in structure and some others; about 3.9% of the full set was active somewhere.
HSP90 refold inh – blocks HSP90-mediated luciferase refolding in reticulocyte lysate | Rabbit reticulocyte lysate, luciferase refolding luminescence, 3 h | inhibition, % at 5.6 µM | 290,000 tested, 0.91% active;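 active means inhibition above the screen-wide mean plus 3 SD, computed separately per campaign, cut at about 16% in these data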;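 further: inhibitors lower the luminescence because luciferase stays unfolded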
HCV NS3 hel inh – blocks Hepatitis C virus NS3 helicase unwinding; NS3 helicase DNA unwinding, Cy5 molecular beacon fluorescence; inhibition, % at 10.9 µM; 290,000 tested, 0.56% active; AID 1800;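 active means inhibition above the mean of all tested compounds plus 3 SD, set per campaign, cut at about 35% in these data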
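System: Hepatitis C virus NS3 helicase domain fragment enzyme | Reagent: Annealed dual-labelled DNA beacon duplex, ATP-started | Compound dosing: 10.9 µM single point, 0.8% DMSO | Incubation: 1 h reaction at 25 °C, ATP-initiated | Technique: Cy5 fluorescence | Evaluation: Percent inhibition from t60/t0 fluorescence ratio | Benchmarks: Low DMSO, high thioflavine S at 110 µM | Replication: Singlicate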
HCV core dimer – HCV core protein dimerization inhibition; TR-FRET GST/Flag-core106 dimerization, 1536-well; inhibition, % at 5 µM; 300,000 tested, 0.33% active;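 active means inhibition above the mean of all tested compounds plus 3 SD, set per screening campaign, cut at about 45% in these data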
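Material: Tagged HCV core106 pair (GST and Flag) | Amount: GST-core106 13.5 nM, Flag-core106 17 nM | Medium: KF-containing HEPES buffer, pH 7.45, DTT, CHAPS, BSA | Reagent: Eu donor and XL665 acceptor anti-tag antibodies | Schedule: 4 h at 22.5 °C | Technique: Time-resolved FRET, ex 340 nm, em 617 and 671 nm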
HSF1 activator – increases HSF-1 driven luciferase reporter signal; NIH3T3-HGL HSF-1 luciferase reporter, MG132, 8 h; 100% = twice DMSO control signal; activation, % at 9 µM; 300,000 tested, 1.7% active; AID 504408;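 active means mean replicate activation of at least 50% with a set share of replicates each reaching 50%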
FID counter – displaces DNA intercalator in HCV helicase counter-screen. DNA fluorescent intercalator displacement, fluorescence. inhibition, % at 7.9 µM. 290,000 tested, 0.17% active; in the data active means inhibition above about 37%;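 further: higher means more ethidium bromide displaced from hairpin DNA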
HSF1 inhib – HSF1 inhibition; 300,000 tested, 0.77% active; NIH3T3-HGL HSE-luciferase, MG132-induced, luminescence 8 h; active compounds read low; activity change, negative = inhibition, % at 7.5 µM (by protocol); AID 2098;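 active means more than half of replicate wells show activity change below -50%, luminescence cut by over half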;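 further: luciferase reports HSF-1 transcriptional activity via heat shock element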
Numbers stand for hits; . = inactive; / = not tested or not shown.

SMILES	HSP90 refold inh	HCV NS3 hel inh	HCV core dimer	HSF1 activator	FID counter	HSF1 inhib
CN1CCN(CC(=O)Nc2cc(N(C)C)nc3ccccc23)CC1	.	.	.	.	73.4	.
c1ccc(N2CCCCC2)c(NC2=NCCC2)c1	.	.	.	.	.	.
Oc1ccc(C2C[C@H]3CC[C@@H]2C3)cc1O (some centres undefined)	.	.	.	89.7	.	.
O=[N+]([O-])c1cc([N+](=O)[O-])c(N2CCOCC2)cc1NCc1ccccc1	.	.	.	109	.	.
Cc1nc2ccc(NC(=O)N3CCSCC3)cc2s1	.	.	.	.	.	-60
Cn1cccc1/C=C1\SC(=O)N(c2ccccc2)C1=O	.	.	.	65	.	.
CCOc1ccccc1CNCCN1CCOCC1	.	.	.	58	.	.
Cc1cc(C)c2cc(C#N)c(N3CCCN(S(=O)(=O)c4ccccc4)CC3)nc2c1	.	.	.	.	.	.
O=C(Nc1ccc2nccnc2c1)Nc1ccccc1Cl	.	.	.	.	.	.
Cc1cc(C)cc(N(CC(=O)Nc2ccc(Br)cc2)S(=O)(=O)c2c(C)[nH]c(=O)[nH]c2=O)c1	.	.	.	.	.	-63
CC(C)(C)NC(=O)N1CCC(CO)(Cc2ccccc2Cl)CC1	.	.	.	.	.	.
CCn1c(Cl)c(C=O)s/c1=N\S(=O)(=O)c1ccccc1	.	.	.	113	.	.
CN1CCC(=NNC(=O)CN(c2cccc([N+](=O)[O-])c2)S(=O)(=O)c2ccccc2)CC1	.	.	.	.	.	.
COc1cc(/C=N/OCC(=O)NC2CCCCC2C)ccc1OCc1ccc(Cl)cc1 (centres undefined)	.	.	.	.	.	.
CN(C)/C=N/C1=C(C#N)C(c2ccc(Br)cc2)c2ccc3ccccc3c2O1 (centres undefined)	17	.	.	.	.	.
O=[N+]([O-])c1ccc(NC(=S)NCc2ccc(F)cc2)cc1	.	.	.	.	.	.
Nc1nnc(SCC(=O)c2ccccc2)s1	.	.	.	.	.	.
CCOc1ccccc1CNCc1ccc(F)cc1	.	.	.	.	.	.
O=C(c1cccs1)N1CCN(S(=O)(=O)c2ccc(F)cc2)CC1	.	.	.	.	.	.
Cc1ccsc1/C=N/NC(=O)c1sccc1C	.	.	.	64	.	.
O=S(=O)(/C(=C/c1ccc(C(F)(F)F)cc1)c1nc2ccccc2[nH]1)c1ccccc1	.	.	.	180	.	.
CN(Cc1ccccc1)C(=O)CCC1CCN(C(=O)CC2=CCCCC2)CC1	.	.	/	71	.	.
Nc1ccc(C23CC4CC(CC(CO)(C4)C2)C3)cc1	.	.	.	.	.	.
Cc1nnc(NCCc2ccccc2)c2ccccc12	.	.	.	54	.	.
CSCCC(NS(=O)(=O)c1ccc2c(c1)oc(=O)n2C)C(=O)NCc1cccs1 (centres undefined)	.	.	.	.	.	.
SMILES	HSP90 refold inh	HCV NS3 hel inh	HCV core dimer	HSF1 activator	FID counter	HSF1 inhib
COc1ccc(N2CCN(c3ncnc4c3cnn4-c3ccc(C)cc3C)CC2)cc1	.	.	.	77	.	.
O=C(Nc1ccc2c3c(cccc13)CC2)c1ccc(Br)o1	.	.	.	75	.	.
Cc1ccc(C)c(NC(=O)CCc2nnc3ccc(NCc4ccco4)nn23)c1	.	.	.	.	.	-66
Oc1ccc2oc3c(c2c1C=NCc1ccncc1)CCCC3	.	.	.	.	.	.
CCC1CCCCN1C(=O)c1sc2nc(C)nc(N(CC)CC)c2c1C (centres undefined)	.	.	.	.	.	.
Cc1ccccc1N=Nc1c(O)[nH]c2ccccc12	/	/	.	.	/	.
COc1ccc(/C=C(\NC(=O)c2ccccc2)C(=O)N/N=C/c2sccc2C)cc1	.	.	.	97	.	.
O=C(NC12CC3CC(CC(C3)C1)C2)c1ccc(-c2ccc(Cl)cc2)o1	.	.	.	.	.	.
CC(=O)N1c2ccc(S(=O)(=O)N(C)CC(=O)Nc3ccccc3C)cc2CC1C (centres undefined)	.	.	.	.	.	-61
c1ccc(Cn2ccc(-c3cnc(-c4ccccc4)s3)n2)cc1	.	.	.	74	.	.
CCC(C)(C)c1ccc(OCCCC[n+]2ccc(C)cc2)c(C(C)(C)CC)c1	.	.	.	.	46	.
CC(CCc1ccccc1)NC(=O)c1ccc(Cl)nc1 (centres undefined)	.	.	.	.	.	.
O=C(CSc1ccc(-c2ccccn2)nn1)N1CCCc2ccccc21	.	.	.	.	.	.
NC(=S)COc1ccccc1	.	.	.	.	.	.
CC(=O)c1ccc(N2C(=O)C3C(C2=O)C(C(=O)c2ccc(Cl)cc2)N2CCCC32)cc1 (centres undefined)	.	.	/	/	.	/
Cc1onc(-c2ccccc2Cl)c1C(=O)N1CCN(S(=O)(=O)c2ccc(F)c(F)c2)CC1	.	.	.	.	.	.
O=c1c2ccccc2cnn1CCOc1cccc(Br)c1	.	.	.	94	.	.
O=C(N[C@@H](Cc1c[nH]c2ccccc12)C(=O)O)C1CCN(S(=O)(=O)c2ccc(Cl)cc2)CC1	.	.	.	.	.	.
COc1ccc(NC(=O)C2CC(=O)N(CCc3ccc(Cl)cc3)C2)cc1 (centres undefined)	.	.	.	.	.	.
O=C(O)/C=C/C(=O)Nc1cc(F)ccc1F	.	.	.	.	.	-72
CN=c1scc(-c2ccccc2F)n1/N=C(\C)c1cccnc1	.	.	.	78	.	.
O=[N+]([O-])c1ccc(COc2cccc3cccnc23)cc1	.	.	.	59	.	.
COc1ccc(-c2noc(CCN3C(=O)c4ccccc4C3=O)n2)cc1OC	.	.	.	87	.	.
CC(C)C(C(=O)NCc1ccco1)N(CC1CCCO1)C(=O)CNS(=O)(=O)c1ccccc1 (centres undefined)	.	.	.	.	.	.
N=C1S/C(=C\c2ccc(-c3cccc(Cl)c3)o2)C(=O)N1c1nccs1	.	.	.	223	.	.
COc1cccc(OCc2cc(/C=N/NC(=O)c3ccn[nH]3)ccc2OC)c1	.	.	48	.	.	.
